The results in this text go back to ChEMBL document CHEMBL1221356, “Synthesis and evaluation of antimigratory and antiproliferative activities of lipid-linked [13]-macro-dilactones” (Bioorg Med Chem Lett, 2010).

In general, IC50 refers to the midpoint of a concentration-inhibition curve. The term MIC denotes the lowest concentration that inhibits growth of the organism.

≈ marks a conversion by molar mass, not a printed value. Calls of active or inactive are those of the source. No cut-off for these calls is given here. A value given as a limit tells only on which side of the number the result lay.

The nature of data set [1]: Therapeutic index, ratio of MLC for humanBT20 cells to MIC for BT20 cells. It counts as cell-based, BT-20. The conditions noted are these: human, read-out: TI.
In data set [2] the test system is BT-20. As to the kind of experiment: Antiproliferative activity against human BT20 cells assessed as after 48 hrs by […]. The note with it: BT-20, 48 h. It counts as functional, cell-based. An outline of the steps:
(§1)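 BT-20 cells, 5,000/well, grown 24 h at 37 °C, 5% CO2 before treatment with a range of concentrations or 1% DMSO for 48 h. Cell number by WST-8 tetrazolium absorbance at 450 nm after 3 h, versus an initial plate read at time of dosing. Four wells per experiment, three independent experiments. IC50 fitted from 48 h mean cell numbers. MIC is significant reduction versus control (t-test).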

The subject of data set [3] is BT-20. As to the kind of experiment: Antiproliferative activity against human BT20 cells assessed as reduction in cell number after 48 hrs by […] assay. The note with it: for MIC: Homo sapiens, 48 h. It counts as functional. An outline of the steps: as §1
(In general: Tetrazolium assays rely on reduction of a dye to a coloured formazan, in cell work by metabolically active cells.)

Data set [4] has as its system BT-20. As to the kind of experiment: Antimigratory activity against human BT20 cells assessed as mean rate of migration after 48 hrs by wound closure assay. It counts as functional. The gist of the method:
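Kinetic wound-closure assay in confluent BT-20 monolayers grown in MEM with 10% FBS, wounded 30 min after addition of a range of concentrations or DMSO. Wound area measured from digital images at 3–72 h post-wounding.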

In data set [5] the test system is MDA-MB-435. As to the kind of experiment: Antimigratory activity against human MDA-MB-435 cells assessed as mean rate of migration by wound closure assay. It counts as functional, cell-based. An outline of the steps:
(§2)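 Screening scratch-wound assay on confluent monolayers in 24-well plates. Medium changed to fresh medium with 100 µM compound or 1% DMSO; wounds of 0.5–1.0 mm2 scraped with a micropipet tip 30 min later. Scored closed/open by inverted microscopy every 12 h for 72 h; antimigratory if wound remained open after DMSO controls closed. Trypan blue exclusion at end. Culture at 37 °C, 5% CO2.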

Data set [6] has as its system BT-20. Nature of the data set: Activity against human BT20 cells by trypan blue exclusion assay.
The test system of data set [7] is MDCK. Nature of the data set: Antimigratory activity against MDCK cells assessed as mean rate of migration by wound closure assay. It counts as functional, cell-based. The conditions noted are these: Canis lupus familiaris. An outline of the steps:
as §2

The subject of data set [8] is T47D. Nature of the data set: Antimigratory activity against human T47D cells assessed as mean rate of migration by wound closure assay. It counts as functional, cell-based. An outline of the steps: as §2

Regarding `CCCCCCCCO[C@@H]1O[C@H](CO)[C@@H](O)[C@H](OCc2ccccc2)[C@H]1OCc1ccccc1`, the selectivity ratio in data set [1] came out at 4. Besides, the IC50 in data set [2] came out at 61.1 µM. Further, in data set [3], the MLC was 100 µM (≈ 47.3 µg/mL) and the MIC came to 25 µM (≈ 11.8 µg/mL).

Turning to `CCCCCCCCO[C@H]1O[C@@H]2COC(=O)CC/C=C/CCC(=O)O[C@H]2[C@H](OC)[C@H]1OC`, the minimum inhibitory concentration (MIC) in data set [4] turned out to be 75 µM (≈ 34.2 µg/mL); in data set [3] it was 50 µM (≈ 22.8 µg/mL). In addition, the outcome in data set [5] and in data set [7] was Active. Also, the figures for the MLC in data set [6] and in data set [3] were 125 µM (≈ 57.1 µg/mL) and 300 µM (≈ 137 µg/mL), respectively. In data set [1], the selectivity ratio amounted to 6. The result in data set [8] was inactive. Also, in data set [2], the IC50 turned out to be 91.4 µM.

Consider `CCCCCCCCO[C@H]1O[C@@H]2COC(c3ccccc3)O[C@H]2[C@H](O)[C@H]1O` (stereo partly specified), for which the result in data set [5] and in data set [7] was Active. Besides, the selectivity ratio in data set [1] was determined as 7.5. Also, in data set [8], the outcome was inactive. In data set [2], the IC50 was 47.1 µM. In data set [3], the MLC stood at 75 µM (≈ 28.5 µg/mL). In data set [3], the MIC is 10 µM (≈ 3.8 µg/mL).

Consider `CCCCCCCCO[C@H]1O[C@@H]2COC(=O)CC[C@H]3O[C@@H]3CCC(=O)O[C@H]2[C@H](O)[C@H]1O`, for which the minimal inhibitory concentration (MIC) in data set [4] and in data set [3] was 50 µM (≈ 22.2 µg/mL) each time. The outcome in data set [5] and in data set [7] was Active. Further, the MLC in data set [6] is 125 µM (≈ 55.6 µg/mL); in data set [3], above 300 µM. For the same compound, the selectivity ratio in data set [1] was above 6. The result in data set [8] was inactive. Moreover, the 50% inhibitory concentration (IC50) in data set [2] was 107 µM.

Take `CCCCCCCCO[C@H]1O[C@@H]2COC(=O)CCCCCCC(=O)O[C@H]2[C@H](O)[C@H]1O`: the minimal inhibitory concentration (MIC) was determined as 50 µM (≈ 21.5 µg/mL) in data set [4] and 10 µM (≈ 4.31 µg/mL) in data set [3]. Also, the outcome in data set [5] and in data set [7] was Active. The values for the MLC in data set [6] and in data set [3] were 75 µM (≈ 32.3 µg/mL) and 50 µM (≈ 21.5 µg/mL), respectively. For the same compound, the selectivity ratio in data set [1] came to 5. In data set [8], the outcome was inactive. The IC50 in data set [2] is 38.1 µM.

`CCCCCCCCO[C@@H]1O[C@@H]2COC(c3ccccc3)O[C@H]2[C@H](O)[C@H]1O` (stereo partly specified): the outcome in data set [5] was Active. Further, in data set [1], the selectivity ratio is 6. In data set [7], the outcome was Active. In addition, the result in data set [8] was inactive. Besides, the IC50 in data set [2] worked out at 72.1 µM. For the same compound, in data set [3], the MLC is 300 µM (≈ 114 µg/mL) and the minimum inhibitory concentration (MIC) is 50 µM (≈ 19 µg/mL).

For the compound `CCCCCCCCO[C@H]1O[C@H](CO)[C@@H](O)[C@H](OCc2ccccc2)[C@H]1OCc1ccccc1`, the selectivity ratio in data set [1] worked out at 3. In data set [2], the IC50 was determined as 52.9 µM. Further, in data set [3], the MLC was determined as 75 µM (≈ 35.4 µg/mL) and the MIC was determined as 25 µM (≈ 11.8 µg/mL).

Turning to `CCCCCCCCO[C@H]1O[C@@H]2COC(=O)CC/C=C/CCC(=O)O[C@H]2[C@H](OCc2ccccc2)[C@H]1OCc1ccccc1`, the result in data set [5] was Active. Further, the selectivity ratio in data set [1] was determined as 30. Also, the outcome in data set [7] was Active. Moreover, in data set [8], the outcome was inactive. The concentration for half-maximal inhibition (IC50) in data set [2] stood at 85.1 µM. In addition, in data set [3], the MLC was 300 µM (≈ 183 µg/mL) and the minimum inhibitory concentration (MIC) came out at 10 µM (≈ 6.09 µg/mL).
